PubChem BioAssay AID624175 (Southern Research Specialized Biocontainment Screening …, 2012)
The source made the active and inactive calls.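 How the source made its calls: active means inhibition of 30% or more at any tested concentration; inactive means the rest.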

target: Leucine aminopeptidase (Plasmodium falciparum (isolate 3D7)) (UniProt Q8IL11); assay: P. falciparum leucine aminopeptidase M17 inhibition – biochemical, QFRET, H-Leu-NHMec substrate, set 3, selectivity assay for PFM18AAP inhibitor project, dose response (AID 624175); details: recombinant PfM17LAP, H-Leu-NHMec fluorogenic cleavage
Sequence (Q8IL11 whole entry, looked up): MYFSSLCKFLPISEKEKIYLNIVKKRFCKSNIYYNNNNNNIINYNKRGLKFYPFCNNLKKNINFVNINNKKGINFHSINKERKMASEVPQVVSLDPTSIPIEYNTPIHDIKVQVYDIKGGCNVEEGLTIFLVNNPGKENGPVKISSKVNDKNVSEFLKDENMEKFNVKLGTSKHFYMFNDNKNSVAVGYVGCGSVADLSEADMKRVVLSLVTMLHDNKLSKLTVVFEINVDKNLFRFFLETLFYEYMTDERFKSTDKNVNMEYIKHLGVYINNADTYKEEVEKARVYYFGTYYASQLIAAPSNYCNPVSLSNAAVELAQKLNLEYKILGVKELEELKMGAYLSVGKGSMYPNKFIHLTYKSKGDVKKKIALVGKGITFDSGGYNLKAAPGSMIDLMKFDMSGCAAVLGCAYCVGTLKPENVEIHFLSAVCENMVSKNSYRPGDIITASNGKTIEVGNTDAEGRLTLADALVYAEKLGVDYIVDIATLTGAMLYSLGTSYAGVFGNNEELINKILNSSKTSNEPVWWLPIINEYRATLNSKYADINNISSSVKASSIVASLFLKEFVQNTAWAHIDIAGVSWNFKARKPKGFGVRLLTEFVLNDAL
How it was run: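 test system = recombinant PfM17LAP enzyme | compound dosing = 10-point twofold dilution series, 100 down to 0.2 µM, 2% DMSO | timing = enzyme reaction of 90 min at room temperature | measured by = fluorescence of released NHMec, excitation 370 nm, emission 460 nm | evaluation = % inhibition and fitted IC50 | repeats = triplicate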

Row | IC50 [µM] | Compound
1 | 35.7 | Oc1ccc(CCNc2ccnc3c(F)cccc23)cc1O
2 | 35.3 | Oc1cccc(CCNc2ccnc3ccccc23)c1O
3 | 101 | CC(C)(CNc1ccnc2ccccc12)c1ccc(O)c(O)c1
4 | 76.5 | CC(Cc1ccc(O)c(O)c1)Nc1ccnc2ccccc12 (centres undefined)
5 | 56 | Oc1ccc(CCCNc2c3c(nc4ccccc24)CCCC3)cc1O
6 | 30.3 | Oc1ccc(C2CCN(c3ccnc4ccccc34)C2)cc1O (centres undefined)
7 | 44 | CN(CCc1ccc(O)c(O)c1)c1ccnc2cc(Cl)ccc12
8 | 57.6 | CN(CCCc1ccc(O)c(O)c1)c1ccnc2ccccc12
9 | 65.3 | Cc1cccc2c(NCCc3ccc(O)c(O)c3)ccnc12
10 | 30.4 | CN(CCc1ccc(O)c(O)c1)c1ncnc2ccccc12
11 | 53.2 | Oc1ccc(C2CCCN(c3ccnc4ccccc34)C2)cc1O (centres undefined)
12 | 73.4 | Oc1ccc(CCNc2ccnc3cc(Cl)ccc23)cc1O
13 | 55.1 | Cc1cccc2c(N(C)CCc3ccc(O)c(O)c3)ccnc12
14 | 47.4 | Cc1cc(N(C)CCc2ccc(O)c(O)c2)c2ccccc2n1
15 | 38.4 | Oc1ccc(C2CCN(c3ccnc4ccccc34)CC2)cc1O
16 | 34.6 | CN(CCc1ccc(O)c(O)c1)c1ccnc2c(F)cccc12

same assay, conditions: recombinant PfM17LAP, H-Leu-NHMec fluorogenic cleavage; at 50 µM (top of the series)

Row | inhibition | Compound
17 | inactive | CCN(CC)Cc1cc(Nc2ccnc3cc(Cl)ccc23)ccc1O

same assay, conditions: recombinant PfM17LAP, H-Leu-NHMec fluorogenic cleavage; at 100 µM (top of the series)

Row | Compound | inhibition
18 | Nc1c2ccccc2nc2ccccc12 | inactive
19 | COc1ccc(C2CCN(c3ccnc4ccccc34)C2)cc1OC (centres undefined) | inactive
20 | Clc1c2c(nc3ccccc13)CCCC2 | inactive
21 | CN(CCc1ccc(O)c(O)c1)c1c2ccccc2nc2ccccc12 | inactive
22 | COc1ccc(CCN(C)c2ccnc3cc(Cl)ccc23)cc1OC | inactive
23 | CCOc1ccc2nccc(N(C)CCc3ccc(OC)c(OC)c3)c2c1 | inactive
24 | COc1ccc(C2CCN(c3ccnc4ccccc34)CC2)cc1OC | inactive
25 | COc1ccc(CCNC(=O)c2cc(C)ccc2N)cc1OC | inactive
26 | COc1ccc(CCN(C)c2ccnc3c(F)cccc23)cc1OC | inactive
27 | CN(CCCc1ccc(O)c(O)c1)c1c2ccccc2nc2ccccc12 | inactive
28 | COc1ccc(CCN(C)c2ccnc3c(C)cccc23)cc1OC | inactive

The next lines start with the values.

Row | inhibition | Compound
29 | inactive | CCOc1ccc2nccc(NCCc3ccc(OC)c(OC)c3)c2c1
30 | inactive | COc1ccc(CCN(C)c2cc(C)nc3ccccc23)cc1OC
31 | inactive | CCN(CCc1ccc(OC)c(OC)c1)c1c2ccccc2nc2ccccc12
32 | inactive | COc1ccc(CCNc2ncnc3ccccc23)cc1OC
33 | inactive | COc1ccc(CCCN(C)c2c3ccccc3nc3ccccc23)cc1OC
34 | inactive | COc1ccc(CCNc2cc(C)nc3ccccc23)cc1OC
35 | inactive | COc1cc(Br)c(CCNc2c3c(nc4ccccc24)CCCC3)cc1OC
36 | inactive | COc1cc(Br)c(CCNc2c3ccccc3nc3ccccc23)cc1OC
37 | inactive | COc1ccc(CCCNc2c3c(nc4ccccc24)CCCC3)cc1OC
38 | inactive | COc1ccc(CCNc2ccnc3c(C)cccc23)cc1OC
39 | inactive | COc1cc(Br)c(CCNc2ccnc3ccccc23)cc1OC
40 | inactive | COc1ccc(CCNc2ccnc3cc(Cl)ccc23)cc1OC
41 | inactive | COc1ccc(CCNc2ccnc3c(F)cccc23)cc1OC
42 | inactive | COc1ccc(CCN(C)c2ncnc3ccccc23)cc1OC
43 | inactive | COc1ccc(CCN(C)c2c3ccccc3nc3ccccc23)cc1OC
44 | inactive | COc1ccc(CCNc2c3c(nc4ccc(C)cc24)CCCC3)cc1OC
